The RNAGym collection of RNA variant scans (doi:10.1126/science.aae0568)
Variants at the floor of the assay were thinned out.

B1: tRNA (parent)
chain: GUUCCGUUGGCGUAAUGGUAACGCGUCUCCCUCCUAAGGAGAAGACUGCGGGUUCGAGUCCCGUACGGAACG

Variants of: B1
Assay: yeast fitness relative to wild type (ratio to wild type); higher = fitter; tRNA-Arg(CCU), competitive growth, 37 C, YPD
Method in brief: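 For this measurement, the tRNA-Arg(CCU) gene was varied by chemical synthesis at a 3% per-site mutation rate across 69 sites, and each variant was placed at the native genomic locus in Saccharomyces cerevisiae. The pooled strains went through a 24-hour competition in YPD at 37°C in six parallel replicates, with amplicons from start and end populations read by 100-nucleotide paired-end sequencing. Darwinian fitness relative to wild type followed from the change in each genotype's frequency. Genotypes needed ≥ 100 starting reads, and estimates < 0.5 were set to 0.5.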

**Q.** For G56C G67U, which yeast fitness is on record?
**A.** 0.524

**Q.** Which yeast fitness does the source give for G56C G67A here?
**A.** 0.592

**Q.** Which yeast fitness does the source give for C55A C61G here?
**A.** ≤ 0.5

**Q.** For G56C U59A A65G, which yeast fitness is on record?
**A.** 0.571

**Q.** With U59G A70U as the variant, how does the yeast fitness read?
**A.** 0.747

**Q.** Which yeast fitness does the source give for C55U G56A here?
**A.** 0.735

**Q.** Which yeast fitness does the source give for A57C A65C here?
**A.** 0.594

**Q.** With G56A U64C as the variant, how does the yeast fitness read?
**A.** 1.01

**Q.** For U54C U64A A69U, which yeast fitness is on record?
**A.** 0.698

**Q.** With G56A A57U C62G as the variant, how does the yeast fitness read?
**A.** ≤ 0.5

**Q.** Which yeast fitness does the source give for U54G C60U here?
**A.** ≤ 0.5

**Q.** With U54C C60U as the variant, how does the yeast fitness read?
**A.** 0.546

**Q.** For A57G C66G A69U, which yeast fitness is on record?
**A.** ≤ 0.5

**Q.** Which yeast fitness does the source give for A57U C60G G68C here?
**A.** 0.532

**Q.** For G56A C62G U64G, which yeast fitness is on record?
**A.** ≤ 0.5

**Q.** With C55U G63C as the variant, how does the yeast fitness read?
**A.** 0.567

**Q.** For U54G A65G G68U A70C, which yeast fitness is on record?
**A.** ≤ 0.5

**Q.** For A57G C60U, which yeast fitness is on record?
**A.** 0.838

**Q.** Which yeast fitness does the source give for A57G C60A here?
**A.** 0.636

**Q.** Which yeast fitness does the source give for A57G C60G here?
**A.** 0.641

**Q.** For C60G C66G A69U, which yeast fitness is on record?
**A.** ≤ 0.5

**Q.** Which yeast fitness does the source give for A57U C60G G67A G68C here?
**A.** ≤ 0.5

**Q.** With U59C G68C as the variant, how does the yeast fitness read?
**A.** 0.765

**Q.** For C55U U59A A70U, which yeast fitness is on record?
**A.** 0.524

**Q.** Which yeast fitness does the source give for C55U C66G A70C here?
**A.** ≤ 0.5

**Q.** With G56A G63C as the variant, how does the yeast fitness read?
**A.** 0.818

**Q.** For G56U U59G A70G, which yeast fitness is on record?
**A.** ≤ 0.5

**Q.** With C60A C61U as the variant, how does the yeast fitness read?
**A.** 0.599

**Q.** With C60A C61G as the variant, how does the yeast fitness read?
**A.** 0.635

**Q.** Which yeast fitness does the source give for C55U A57G here?
**A.** 0.747

**Q.** With C55U A57C as the variant, how does the yeast fitness read?
**A.** 0.584

**Q.** For U54C G63A, which yeast fitness is on record?
**A.** 0.701

**Q.** Which yeast fitness does the source give for U59G U64C A65U here?
**A.** ≤ 0.5

**Q.** Which yeast fitness does the source give for G58A G67U here?
**A.** 0.804

**Q.** For G58C C62G A70U, which yeast fitness is on record?
**A.** 0.616

**Q.** With G58C C60G as the variant, how does the yeast fitness read?
**A.** 0.683

**Q.** Which yeast fitness does the source give for U59A A65C here?
**A.** 0.892

**Q.** Which yeast fitness does the source give for G58C U64A here?
**A.** 0.81

**Q.** Which yeast fitness does the source give for G56A C61U C62G here?
**A.** ≤ 0.5

**Q.** With A57U A69G A70C as the variant, how does the yeast fitness read?
**A.** ≤ 0.5

**Q.** With A57U A69U as the variant, how does the yeast fitness read?
**A.** 0.668

**Q.** For A57U A69C, which yeast fitness is on record?
**A.** 0.69

**Q.** With G58A G63C as the variant, how does the yeast fitness read?
**A.** 0.784

**Q.** Which yeast fitness does the source give for G58A G63A here?
**A.** 0.954

**Q.** For G56A A65G, which yeast fitness is on record?
**A.** 1.01

**Q.** With G56A A65C as the variant, how does the yeast fitness read?
**A.** 1.1

**Q.** With U54C A57U C60A G68C as the variant, how does the yeast fitness read?
**A.** ≤ 0.5

**Q.** For A57G C61G, which yeast fitness is on record?
**A.** 0.61

**Q.** Which yeast fitness does the source give for A57G C61U here?
**A.** 0.699

**Q.** Which yeast fitness does the source give for C55A U59A here?
**A.** 0.513

**Q.** Which yeast fitness does the source give for G56C C66A here?
**A.** 0.567

**Q.** With G56C C66U as the variant, how does the yeast fitness read?
**A.** 0.699

**Q.** Which yeast fitness does the source give for A57C A65U C66G here?
**A.** ≤ 0.5

**Q.** For G58A C61G A70U, which yeast fitness is on record?
**A.** 0.749

**Q.** For C55U C61A A65G, which yeast fitness is on record?
**A.** ≤ 0.5

**Q.** With C55U C61A A65U as the variant, how does the yeast fitness read?
**A.** 0.581

**Q.** With A57C C62A C66A as the variant, how does the yeast fitness read?
**A.** ≤ 0.5

**Q.** With G56A C60U as the variant, how does the yeast fitness read?
**A.** 0.845

**Q.** For C55G C60U, which yeast fitness is on record?
**A.** ≤ 0.5

**Q.** For G58U, which yeast fitness is on record?
**A.** 1.04

**Q.** For G58A, which yeast fitness is on record?
**A.** 0.981

**Q.** Which yeast fitness does the source give for G58C here?
**A.** 0.992

**Q.** Which yeast fitness does the source give for G56C C62U A70U here?
**A.** 0.598

**Q.** Which yeast fitness does the source give for G58A G68U A70G here?
**A.** 0.601

**Q.** For U59A A69C, which yeast fitness is on record?
**A.** 0.914

**Q.** With C55G U59G as the variant, how does the yeast fitness read?
**A.** 0.566

**Q.** Which yeast fitness does the source give for C55A A57C G68C here?
**A.** 0.5

**Q.** For G56C A65G, which yeast fitness is on record?
**A.** 0.606

**Q.** With G56C G67A A70C as the variant, how does the yeast fitness read?
**A.** 0.527

**Q.** For U59G A69C, which yeast fitness is on record?
**A.** 0.653

**Q.** For U59G A69G, which yeast fitness is on record?
**A.** 1

**Q.** Which yeast fitness does the source give for C55A C62U C66U here?
**A.** 0.517

**Q.** For C55A A57C U64C A65U, which yeast fitness is on record?
**A.** 0.527

**Q.** Which yeast fitness does the source give for C60G A69U A70U here?
**A.** 0.545

**Q.** For C60G C62G A70G, which yeast fitness is on record?
**A.** ≤ 0.5

**Q.** With C55G C60A C62A G68A A69U as the variant, how does the yeast fitness read?
**A.** ≤ 0.5

**Q.** For U59C A65U, which yeast fitness is on record?
**A.** 0.96

**Q.** For U59C A65G, which yeast fitness is on record?
**A.** 0.938

**Q.** With A57G C61G C66U as the variant, how does the yeast fitness read?
**A.** ≤ 0.5

**Q.** With U54C A69G A70G as the variant, how does the yeast fitness read?
**A.** 0.566

**Q.** With C55U C62G C66A as the variant, how does the yeast fitness read?
**A.** 0.53

**Q.** Which yeast fitness does the source give for G58C U64A A69C here?
**A.** 0.514

**Q.** For G58C U64A A69G, which yeast fitness is on record?
**A.** 0.61
